# Source: PubChem (several laboratories)
# This is a sample that favours compounds with a hit; in the whole collection about 2.1% have one here.
# VIM-2 inhibitor: VIM-2 metallo-beta-lactamase inhibitors, primary screen, biochemical, epi-absorbance readout, Pseudomonas aeruginosa enzyme; 0.89% of 290,000 active; purified VIM-2, nitrocefin hydrolysis, epi-absorbance fluorescence; inhibition, % at 5.6 µM; AID 1527, 2009;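 active = inhibition above the mean of all tested compounds plus 3 SD, cutoff set per screening run, cut at about 7.5% in these data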;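 also: red hydrolysis product quenches plate fluorescence so inhibitors raise well fluorescence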
# IMP-1 inhibitor: IMP-1 metallo-beta-lactamase inhibitors, primary screen, biochemical, epi-absorbance readout, Pseudomonas aeruginosa enzyme. metallo-beta-lactamase IMP-1 (Pseudomonas aeruginosa). purified IMP-1, nitrocefin hydrolysis, epi-absorbance fluorescence. inhibition, % at 5.6 µM. 0.45% of 290,000 active. AID 1556, 2009;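 active = inhibition above the mean plus 3 SD of all compounds in the same screening run, cut at about 4.5% in these data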
#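 Assay system: purified recombinant IMP-1 beta-lactamase. Input: IMP-1 0.2 nM before substrate addition. Buffer or medium: Zinc- and detergent-supplemented HEPES buffer, pH 7.1. Schedule: 25 °C, 15 min preincubation, 25 min reaction. Signal: Epi-absorbance fluorescence, 480 nm excitation, 530 nm emission. Evaluation: percent inhibition from optical density relative to buffer-blank wells.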
# TRPN1 ag: zebrafish TRPN1 channel agonists, primary screen, cell-based, HEK293, calcium fluorescence; AID 1424, 2008; 0.18% of 220,000 active; HEK293 zebrafish TRPN1-YFP, Fluo-8 calcium fluorescence; 100% = response to 87 µM carbachol; activation, % at 3 µM;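 active = activation above its plate's cutoff, the mean activation of test wells on that plate plus 3 SD, cut at about 19% in these data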
#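 Material: zebrafish TRPN1-YFP in HEK293 cells. Doses: one dose of 3 µM, 0.3% DMSO. Incubation: dye 1 h 37 °C plus 30 min RT. Measured by: intracellular calcium fluorescence with Fluo-8.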
# CRFR2-BP ag: agonists of CRF-BP/CRF-R2 complex, primary screen, cell-based, HEK293, calcium dye fluorescence, uHTS. calcium dye fluorescence (FLIPR); percent of saturating CRF peptide response. activation, % at 13.2 µM. 0.46% of 350,000 active;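 active = activation of at least 50%, plus an integration ratio under a set limit after plate pattern correction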
# TRPML3 agonist: human TRPML3 channel agonists, primary screen, cell-based, HEK293 TRPML3-YFP, Fluo-8 calcium fluorescence, 3 µM. AID 1448, 2008. 100% = the carbachol control signal. Mucolipin-3 (Homo sapiens), Q8TDD5. activation, % at 3 µM. 0.29% of 220,000 active;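 active = activation above its plate's cutoff, the mean activation of the plate's test wells plus 3 SD, cut at about 12% in these data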
# Target sequence (Q8TDD5 whole entry, looked up): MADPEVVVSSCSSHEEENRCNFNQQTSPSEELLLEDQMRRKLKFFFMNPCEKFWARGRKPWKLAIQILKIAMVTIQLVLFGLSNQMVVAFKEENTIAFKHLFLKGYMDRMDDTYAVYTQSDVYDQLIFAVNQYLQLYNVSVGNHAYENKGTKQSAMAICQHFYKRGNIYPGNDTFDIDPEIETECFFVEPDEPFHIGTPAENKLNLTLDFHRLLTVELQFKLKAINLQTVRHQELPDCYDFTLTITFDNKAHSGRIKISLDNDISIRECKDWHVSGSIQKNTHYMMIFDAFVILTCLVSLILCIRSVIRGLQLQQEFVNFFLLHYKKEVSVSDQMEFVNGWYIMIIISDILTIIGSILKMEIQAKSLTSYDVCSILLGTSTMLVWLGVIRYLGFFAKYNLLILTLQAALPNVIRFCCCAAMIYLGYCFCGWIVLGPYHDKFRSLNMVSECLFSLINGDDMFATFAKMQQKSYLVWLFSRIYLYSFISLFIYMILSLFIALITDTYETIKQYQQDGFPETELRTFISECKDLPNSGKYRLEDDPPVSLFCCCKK
#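 system = HEK293 cells stably carrying human TRPML3-YFP | doses = one concentration, 3 µM nominal, 0.3% DMSO | timing = dye loading 1 h 37 °C then 30 min ambient, 125 s read | detection = Fluo-8 calcium dye fluorescence, ex 470-495, em 515-575 nm | benchmarks = high control carbachol 87 µM, low control DMSO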
# CRFBP-R2 block: antagonists of CRF-BP/CRF-R2 complex, primary screen, cell-based, HEK293, calcium dye fluorescence, uHTS; CRF-induced calcium fluorescence; inhibition, % at 11.8 µM; 0.59% of 350,000 active;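 active = inhibition of the ligand-induced calcium signal above about 50% at the single tested concentration, limit read from the data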
# A number is an active result; – = inactive; · = no result shown.
SMILES,VIM-2 inhibitor,IMP-1 inhibitor,TRPN1 ag,CRFR2-BP ag,TRPML3 agonist,CRFBP-R2 block
COc1cccc(NS(=O)(=O)c2c(C)n(C)c(=O)n(C)c2=O)c1,–,–,–,–,–,–
CCOC(=O)c1c(NC(C)=O)sc2c1CCN(Cc1ccccc1)C2,–,–,·,–,·,–
Cc1nc2ccccc2nc(C)c1=NOCc1ccccc1Cl,–,–,–,–,–,51
Clc1ccccc1-c1nn2c(Cn3cnc4ccccc43)nnc2s1,–,–,–,–,–,–
COc1ccc2c(CC#N)c[nH]c2c1,–,–,–,78.4,–,–
Cc1onc(-c2ccccc2)c1C(=O)OCC(=O)c1ccc(F)cc1,·,·,·,–,·,–
COc1ccc(N2C[C@H](CSC)[C@@H](CC(=O)Nc3ccccc3)C2=O)cc1,·,·,·,–,·,–
COc1ccc(S(=O)(=O)NCC2CCCO2)c(Cl)c1Cl (centres undefined),–,9.2,·,–,·,–
c1ccc(-c2ccc3c(c2)c2c4n3CCN=C4CCC2)cc1,–,5.3,–,–,–,–
Cc1ccc(-n2nc(C)c(Sc3ccccc3[N+](=O)[O-])c2N)cc1,–,–,–,–,–,52
COC(=O)c1cc(CNC(=O)c2ccccc2OCc2c(C)noc2C)ccc1OC,–,–,·,–,·,–
CCOCCCN1C(=O)C(=O)N(CC(=O)N2c3ccccc3NC(=O)CC2C)C1=O (centres undefined),·,·,·,–,·,–
CC(C)CC1=NN2C(=N)/C(=C\c3coc4ccccc4c3=O)C(=O)N=C2S1,–,–,–,305.8,–,–
CCn1c2ccccc2c2nc3cc(OC)c(OC)cc3nc21,–,–,–,–,–,–
COc1ccc(C2C(C#N)=C(N)N(c3sc4c(c3C#N)CCCC4)C3=C2C(=O)CC(C)(C)C3)cc1 (centres undefined),–,4.7,–,–,–,–
CC(=O)Oc1ccc(C(=O)Nc2cccc(-c3nnc(-c4ccco4)o3)c2)cc1,–,42,–,–,–,–
COC(=O)C1=NN(C(=O)c2ccc(Cl)cc2)C(O)(c2ccccc2)C1 (centres undefined),–,–,–,72,–,–
CCN(CC)c1ccc(/C=c2/sc3nnc(-c4ccccc4C)n3c2=O)cc1,–,–,–,132.6,–,–
CCCCNC(=O)c1ccccc1SCC(=O)NC1CCCCCCC1,·,·,·,–,·,–
O=C(Cn1c(=O)c2cccn2c2ccccc21)NCCc1ccccc1,–,–,·,–,·,–
O=C(Nc1nnc(-c2ccccc2Cl)o1)c1ccc(S(=O)(=O)N2CCCCCC2)cc1,–,–,–,54,–,–
Cc1nn(-c2ccc([N+](=O)[O-])cc2)c2c1C(c1ccc(OC(F)F)cc1)N1C(=N2)C(=O)Nc2ccccc21 (centres undefined),–,–,–,–,–,–
O=C(O)c1cnc(-c2ccccc2)nc1Sc1ccc(Cl)cc1,–,–,–,–,–,55
O=C(N/N=C/c1cc(Br)cc(Br)c1O)c1cccc(S(=O)(=O)N2CCOCC2)c1,–,–,–,69,–,–
CCN1C(=O)/C(=C/C=C2\C=CN(CC)c3ccccc32)SC1=S,–,–,–,–,–,52.7
SMILES,VIM-2 inhibitor,IMP-1 inhibitor,TRPN1 ag,CRFR2-BP ag,TRPML3 agonist,CRFBP-R2 block
C#CCOCCOCCOCCNc1nc(N2CCN(C(=O)CCCCCCCCCCNC(=O)[C@H]([C@@H](C)CC)n3cc(CCCCN=C(N)N)nn3)CC2)nc(N2CCN(C(=O)CCCCCCCCCCNC(=O)[C@H](CO)n3cc(CCCCCN)nn3)CC2)n1,·,·,·,76.0,·,–
CCCOC(=O)c1cc(NC(=O)/C=C/c2ccccc2)ccc1O,–,–,–,·,–,·
C[C@@H]1CN([C@@H](C)CO)C(=O)c2cc(NC(=O)C3CC3)ccc2O[C@@H]1CN(C)Cc1ccc(Cl)c(Cl)c1,·,·,·,–,·,–
COc1nccnc1NS(=O)(=O)c1ccc(N)cc1,–,–,·,–,·,–
O=C(CCN1CCCCC1=O)NC1CCCN(Cc2ccc(Cl)cc2)C1 (centres undefined),–,–,·,–,·,89
CC(Oc1ccc(C(=O)c2ccccc2)cc1)C(=O)Nc1ccc(S(N)(=O)=O)cc1 (centres undefined),–,–,–,61.2,–,–
